Measured values from ChEMBL document CHEMBL1130139, “Synthesis and activity of 6-substituted purine linker amino acid immunostimulants” (1997).
Where “and” joins values, the source holds several entries; their conditions need not be identical. Identical values can stand only once.

Assays:
Assay type in all cases: functional
Mus musculus [1] = organism: Mus musculus; assay: In vitro cytotoxic T-Lymphocyte (CTL) activity relative to interleukin 2 was obtained at a concentration of 10 e -7 M(++ represents 41 - 60% of interleukin 2)
In short: (§1)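 Splenocytes from 6- to 8-week-old female C57BL/6 and irradiated (3000 rads) DBA/2 mice, 10⁷ cells, were cultured together in RPMI 1640 with 10% FCS. Culture ran 120 h at 37 °C in 5% CO₂, with [³H]thymidine pulse of an aliquot. Percent specific lysis was scaled to IL 2 (taken as 100%) and scored 0 to ++++ in 20% bands.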

Mus musculus [2] = organism: Mus musculus; assay: In vitro cytotoxic T-Lymphocyte (CTL) activity relative to interleukin 2 was obtained at a concentration of 10 e -97M(++ represents 41 - 60% of interleukin 2); in short: as §1
Mus musculus [3] = organism: Mus musculus; assay: In vitro cytotoxic T-Lymphocyte (CTL) activity relative to interleukin 2 was obtained at a concentration of 10 e -5 M(+ represents 21 - 40% of interleukin 2); in short: as §1
Mus musculus [4] = organism: Mus musculus; assay: In vitro cytotoxic T-Lymphocyte (CTL) activity relative to interleukin 2 was obtained at a concentration of 10 e -7 M(+ represents 21 - 40% of interleukin 2); in short: as §1
Mus musculus [5] = organism: Mus musculus; assay: In vitro cytotoxic T-Lymphocyte (CTL) activity relative to interleukin 2 was obtained at a concentration of 10 e -9 M(++ represents 41 - 60% of interleukin 2); in short: as §1
Mus musculus [6] = organism: Mus musculus; assay: In vitro cytotoxic T-Lymphocyte (CTL) activity relative to interleukin 2 was obtained at a concentration of 10 e -7 M(++ represents 21 - 40% of interleukin 2); conditions: in the assay text read “+ represents” for “++ represents”; in short: as §1
Mus musculus [7] = organism: Mus musculus; assay: In vitro cytotoxic T-Lymphocyte (CTL) activity relative to interleukin 2 was obtained at a concentration of 10 e -7 M (++ represents 41 - 60% of interleukin 2); in short: as §1
Mus musculus [8] = organism: Mus musculus; assay: In vitro cytotoxic T-Lymphocyte (CTL) activity relative to interleukin 2 was obtained at a concentration of 10 e -5 M (+ represents 21 - 40% of interleukin 2); in short: as §1
Mus musculus [9] = organism: Mus musculus; assay: In vitro cytotoxic T-Lymphocyte (CTL) activity relative to interleukin 2 was obtained at a concentration of 10 e -7 M(++ +represents 61 - 80% of interleukin 2); in short: as §1
Mus musculus [10] = organism: Mus musculus; assay: In vitro cytotoxic T-Lymphocyte (CTL) activity relative to interleukin 2 was obtained at a concentration of 10 e -7 M(++++ represents 81 - 100% of interleukin 2); in short: as §1
Mus musculus [11] = organism: Mus musculus; assay: In vitro cytotoxic T-Lymphocyte (CTL) activity relative to interleukin 2 was obtained at a concentration of 10 e -5 M(++ represents 41 - 60% of interleukin 2); in short: as §1
Mus musculus [12] = assay: In vivo blood immunophenotyping (CD4+CD45+ cells) assay was performed by injecting 0 mg/Kg of compound intraperitoneally in mice
In short: (§2)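 Female 6- to 8-week-old C57BL/6 mice were dosed ip once daily for one, four or nine consecutive days, drug in physiological saline. For single dosing, groups of seven were used. Blood and spleen cells were ACK-lysed (pH 7.3, 5 min) and PBS-washed, then stained 45 min on ice with FITC/PE surface-marker antibodies. Cells were fixed in 1% paraformaldehyde and read by flow cytometry as relative subset percentages.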

Mus musculus [13] = assay: In vivo blood immunophenotyping (CD4+CD45+ cells) assay was performed by injecting 100 mg/Kg of compound intraperitoneally in mice; in short: as §2
Mus musculus [14] = assay: In vivo blood immunophenotyping (CD4+CD45+ cells) assay was performed by injecting 25 mg/Kg of compound intraperitoneally in mice; in short: as §2
Mus musculus [15] = assay: In vivo blood immunophenotyping (CD4+CD45+ cells) assay was performed by injecting 50 mg/Kg of compound intraperitoneally in mice; in short: as §2
Mus musculus [16] = assay: In vivo spleen immunophenotyping (TCR cells) assay was performed by injecting 25 mg/Kg of compound intraperitoneally in mice; in short: as §2
Mus musculus [17] = assay: In vivo spleen immunophenotyping (TCR cells) assay was performed by injecting 50 mg/Kg of compound intraperitoneally in mice; in short: as §2
Mus musculus [18] = assay: In vivo immunophenotyping (CD4-CD8- cells) assay was performed by injecting 25 mg/Kg of compound intraperitoneally in mice and blood is collected; in short: as §2
Mus musculus [19] = assay: In vivo immunophenotyping (CD4-CD8- cells) assay was performed by injecting 50 mg/Kg of compound intraperitoneally in mice and blood is collected; in short: as §2
Mus musculus [20] = assay: In vivo spleen immunophenotyping (CD8+CD45+ cells) assay was performed by injecting 0 mg/Kg of compound intraperitoneally in mice; in short: as §2
Mus musculus [21] = assay: In vivo spleen immunophenotyping (CD8+CD45+ cells) assay was performed by injecting 100 mg/Kg of compound intraperitoneally in mice; in short: as §2
Mus musculus [22] = assay: In vivo spleen immunophenotyping (CD8+CD45+ cells) assay was performed by injecting 25 mg/Kg of compound intraperitoneally in mice; in short: as §2
Mus musculus [23] = assay: In vivo spleen immunophenotyping (CD8+CD45+ cells) assay was performed by injecting 50 mg/Kg of compound intraperitoneally in mice; in short: as §2
Mus musculus [24] = assay: In vivo spleen immunophenotyping (Ly5 cells) assay was performed by injecting 0 mg/Kg of compound intraperitoneally in mice; in short: as §2
Mus musculus [25] = assay: In vivo spleen immunophenotyping (Ly5 cells) assay was performed by injecting 25 mg/Kg of compound intraperitoneally in mice; in short: as §2
Mus musculus [26] = assay: In vivo spleen immunophenotyping (Ly5 cells) assay was performed by injecting 50 mg/Kg of compound intraperitoneally in mice; in short: as §2
Mus musculus [27] = assay: In vivo spleen immunophenotyping (TCR cells) assay was performed by injecting 0 mg/Kg of compound intraperitoneally in mice; in short: as §2
Mus musculus [28] = assay: In vivo blood immunophenotyping (CD4-CD11b+ cells) assay was performed by injecting 0 mg/Kg of compound intraperitoneally in mice; in short: as §2
Mus musculus [29] = assay: In vivo blood immunophenotyping (CD4-CD11b+ cells) assay was performed by injecting 25 mg/Kg of compound intraperitoneally in mice; in short: as §2
Mus musculus [30] = assay: In vivo blood immunophenotyping (CD4-CD11b+ cells) assay was performed by injecting 50 mg/Kg of compound intraperitoneally in mice; in short: as §2
Mus musculus [31] = assay: In vivo blood immunophenotyping (CD8+CD45+ cells) assay was performed by injecting 0 mg/Kg of compound intraperitoneally in mice; in short: as §2
Mus musculus [32] = assay: In vivo blood immunophenotyping (CD8+CD45+ cells) assay was performed by injecting 100 mg/Kg of compound intraperitoneally in mice; in short: as §2
Mus musculus [33] = assay: In vivo blood immunophenotyping (CD8+CD45+ cells) assay was performed by injecting 25 mg/Kg of compound intraperitoneally in mice; in short: as §2
Mus musculus [34] = assay: In vivo blood immunophenotyping (CD8+CD45+ cells) assay was performed by injecting 50 mg/Kg of compound intraperitoneally in mice; in short: as §2
Mus musculus [35] = assay: In vivo blood immunophenotyping (NK+CD3+ cells) assay was performed by injecting 0 mg/Kg of compound intraperitoneally in mice; in short: as §2
Mus musculus [36] = assay: In vivo blood immunophenotyping (NK+CD3+ cells) assay was performed by injecting 25 mg/Kg of compound intraperitoneally in mice; in short: as §2
Mus musculus [37] = assay: In vivo blood immunophenotyping (NK+CD3+ cells) assay was performed by injecting 50 mg/Kg of compound intraperitoneally in mice; in short: as §2
Mus musculus [38] = assay: In vivo blood immunophenotyping (NK+CD3- cells) assay was performed by injecting 0 mg/Kg of compound intraperitoneally in mice; in short: as §2
Mus musculus [39] = assay: In vivo blood immunophenotyping (NK+CD3- cells) assay was performed by injecting 25 mg/Kg of compound intraperitoneally in mice; in short: as §2
Mus musculus [40] = assay: In vivo blood immunophenotyping (NK+CD3- cells) assay was performed by injecting 50 mg/Kg of compound intraperitoneally in mice; in short: as §2
Mus musculus [41] = assay: In vivo immunophenotyping (CD4+ cells) assay was performed by injecting 0 mg/Kg of compound intraperitoneally in mice and blood is collected; in short: as §2
Mus musculus [42] = assay: In vivo immunophenotyping (CD4-CD8- cells) assay was performed by injecting 0 mg/Kg of compound intraperitoneally in mice and blood is collected; in short: as §2
Mus musculus [43] = assay: In vivo immunophenotyping (CD4-CD8- cells) assay was performed by injecting 100 mg/Kg of compound intraperitoneally in mice and blood is collected; in short: as §2

Compound: CC1CN1c1ncnc2c1ncn2CCCCCOC(=O)N[C@@H](CCCNC(=N)N)C(=O)O (stereo partly drawn)
- CTL activity (Mus musculus [1]): 41 - 60% of interleukin 2

Compound: CN(C)c1ncnc2c1ncn2CCCCCCOC(=O)N[C@@H](CCCNC(=N)N)C(=O)O
- CTL activity (Mus musculus [1]): 41 - 60% of interleukin 2

Compound: CN(C)c1ncnc2c1ncn2CCCCCNC(=O)OCCCCCn1cnc2c(N(C)C)ncnc21
- CTL activity (Mus musculus [1]): 41 - 60% of interleukin 2

Compound: CN(C)c1ncnc2c1ncn2CCCCCO
- CTL activity (Mus musculus [2]): 41 - 60% of interleukin 2

Compound: CN(C)c1ncnc2c1ncn2CCCCCOC(=O)CCN
- CTL activity (Mus musculus [1]): 41 - 60% of interleukin 2

Compound: CN(C)c1ncnc2c1ncn2CCCCCOC(=O)NC(CCCNC(N)=O)C(=O)O (stereo not drawn)
- CTL activity (Mus musculus [3]): 21 - 40% of interleukin 2

Compound: CN(C)c1ncnc2c1ncn2CCCCCOC(=O)NCC(=O)O
- CTL activity (Mus musculus [4]): 21 - 40% of interleukin 2

Compound: CN(C)c1ncnc2c1ncn2CCCCOC(=O)N[C@@H](CCCNC(=N)N)C(=O)O
- CTL activity (Mus musculus [5]): 41 - 60% of interleukin 2

Compound: CN(C)c1ncnc2c1ncn2C[C@H]1CC[C@@H](COC(=O)N[C@@H](CCCNC(=N)N)C(=O)O)CC1
- CTL activity (Mus musculus [3]): 21 - 40% of interleukin 2

Compound: CN(C)c1ncnc2c1ncn2C[C@H]1CC[C@H](COC(=O)N[C@@H](CCCNC(=N)N)C(=O)O)CC1
- CTL activity (Mus musculus [1]): 41 - 60% of interleukin 2

Compound: N=C(N)NCCC[C@@H](NC(=O)OCCCCCn1cnc2c(O)ncnc21)C(=O)O
- CTL activity (Mus musculus [1]): 41 - 60% of interleukin 2

Compound: N=C(N)NCCC[C@H](NC(=O)OCCCCCn1cnc2c(N3CCC3)ncnc21)C(=O)O
- CTL activity (Mus musculus [6]): 21 - 40% of interleukin 2

Compound: N=C(N)NCCC[C@H](NC(=O)OCCCCCn1cnc2c(NC3CC3)ncnc21)C(=O)O
- CTL activity (Mus musculus [6]): 21 - 40% of interleukin 2

Compound: CN(C)c1ncnc2c1ncn2CCSCCOC(=O)NC(CCCNC(=N)N)C(=O)O (single isomer, unassigned)
- CTL activity (Mus musculus [7]): 41 - 60% of interleukin 2

Compound: CNc1ncnc2c1ncn2CCCCCOC(=O)NC(CCCNC(=N)N)C(=O)O (single isomer, unassigned)
- CTL activity (Mus musculus [8]): 21 - 40% of interleukin 2

Compound: N=C(N)NCCCC(NC(=O)OCCCCCn1cnc2c(N)ncnc21)C(=O)O (single isomer, unassigned)
- CTL activity (Mus musculus [4]): 21 - 40% of interleukin 2
- CTL activity (Mus musculus [9]): +

Compound: N=C(N)NCCCC(NC(=O)OCCCCCn1cnc2c(NN)ncnc21)C(=O)O (single isomer, unassigned)
- CTL activity (Mus musculus [10]): ++

Compound: N=C(N)NCCCC(NC(=O)OCCCCCn1cnc2c(O)ncnc21)C(=O)O (single isomer, unassigned)
- CTL activity (Mus musculus [1]): 41 - 60% of interleukin 2

Compound: N=C(N)NCCCC(NC(=O)OCCCCCn1cnc2c(S)ncnc21)C(=O)O (single isomer, unassigned)
- CTL activity (Mus musculus [4]): 21 - 40% of interleukin 2

Compound: N=C(N)NCCCC(NC(=O)OCCCCCn1cnc2cncnc21)C(=O)O (single isomer, unassigned)
- CTL activity (Mus musculus [11]): 41 - 60% of interleukin 2

Compound: CN(C)c1ncnc2c1ncn2CCCCCOC(=O)N[C@@H](CCCNC(=N)N)C(=O)O [BCH-1393]
- Mean (Mus musculus [12]): 17.5
- Mean (Mus musculus [13]): 20.6
- Mean (Mus musculus [14]): 18.5
- Mean (Mus musculus [15]): 22.1
- Mean (Mus musculus [16]): 39.8
- Mean (Mus musculus [17]): 45.1
- Mean (Mus musculus [18]): 70.7
- Mean (Mus musculus [19]): 74.7
- Mean (Mus musculus [20]): 7.81
- Mean (Mus musculus [21]): 9.13
- Mean (Mus musculus [22]): 7.46
- Mean (Mus musculus [23]): 8.92
- Mean (Mus musculus [24]): 55.5
- Mean (Mus musculus [25]): 54.1
- Mean (Mus musculus [26]): 50.4
- Mean (Mus musculus [27]): 38.9
- Mean (Mus musculus [28]): 9.6
- Mean (Mus musculus [29]): 13.7
- Mean (Mus musculus [30]): 9.68
- Mean (Mus musculus [31]): 8.25 and 6.9
- Mean (Mus musculus [32]): 9.96
- Mean (Mus musculus [33]): 11.7 and 8.39
- Mean (Mus musculus [34]): 10.1 and 9.06
- Mean (Mus musculus [35]): 3.43
- Mean (Mus musculus [36]): 5.84
- Mean (Mus musculus [37]): 3.25
- Mean (Mus musculus [38]): 6.01
- Mean (Mus musculus [39]): 5.9
- Mean (Mus musculus [40]): 8.14
- Mean (Mus musculus [41]): 20.9 and 8.1
- Mean (Mus musculus [42]): 65.9
- Mean (Mus musculus [43]): 82.1
